The test system of assay [1] is A549. Briefly: Cytotoxicity against human A549 cells. To be noted: read-out: ED50 (the source's name). The class given is functional. The essentials:
(§1)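 Sulforhodamine B growth assay. Lines kept in RPMI-1640 with 25 mM HEPES, 0.25% sodium bicarbonate, 10% FBS and kanamycin. Trypsinized cells seeded at 1500–7500 per well, with compound added from DMSO-diluted stock. After 3 days, attached cells fixed with cold 50% TCA, stained with 0.4% SRB, dye solubilized, absorbance read at 562 nm. ED50 is 50% growth reduction, averaged over at least three independent determinations.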

Assay [2] relates to A-431. Briefly: Cytotoxicity against human A431 cells. The class given is functional. To be noted: read-out: ED50 (the source's name). The essentials: as §1
The subject of assay [3] is 1A9. Briefly: Cytotoxicity against human 1A9 cells. The assay is classed as functional. To be noted: read-out: ED50 (the source's name). The method in brief: as §1
In assay [4] the test system is HCT-8. Briefly: Cytotoxicity against human HCT8 cells. The class given is functional. Particulars: read-out: ED50 (the source's name). The essentials: as §1
Assay [5] has as its system PC-3. Briefly: Cytotoxicity against human PC3 cells. The class given is functional. Particulars: read-out: ED50 (the source's name). The essentials: as §1
Assay [6] has as its system KB. Briefly: Cytotoxicity against human KB cells. The class given is functional. Particulars: read-out: ED50 (the source's name). The method in brief: as §1
Assay [7] deals with KB. Briefly: Cytotoxicity against human vincristine-resistant KB cells. The class given is functional. To be noted: read-out: ED50 (the source's name). The method in brief: as §1
Assay [8] in a line: Selectivity ratio of ED50 for KB cells to ED50 for KB-VIN cells. The assay is classed as functional, Homo sapiens.

Values after ≈ are worked out from the molar mass of the structure shown.

Regarding `COC1=C(C)C(=O)/C(=C(O)/C=C/c2c(C)cc(C)cc2C)C(=O)C1(C)C`, the EC50 in assay [1] is 8 µg/mL (≈ 22.6 µM); in assay [2], 20 µg/mL (≈ 56.4 µM); in assay [3] it was 6.2 µg/mL (≈ 17.5 µM); in assay [4], 8.4 µg/mL (≈ 23.7 µM); in assay [5], > 20 µg/mL; in assay [6], > 20 µg/mL. For the same molecule, the EC50 in assay [7] stood at 1.84 µg/mL (≈ 5.19 µM). In addition, the “Ratio ED50” value in assay [8] is >5.
With `CCC1=C(OC)C(C)(C)C(=O)C(C(=O)/C=C/c2ccccc2)=C1O`, the EC50 in assay [1] turned out to be 5.5 µg/mL (≈ 16.9 µM); in assay [2], 13.8 µg/mL (≈ 42.3 µM); in assay [3] it was 3.8 µg/mL (≈ 11.6 µM); in assay [4], 9.4 µg/mL (≈ 28.8 µM); in assay [5] it was 18.9 µg/mL (≈ 57.9 µM); in assay [6] it was 4.3 µg/mL (≈ 13.2 µM). In addition, the EC50 in assay [7] was 0.3 µg/mL (≈ 0.919 µM). Also, in assay [8], the “Ratio ED50” value came to 14.3.

The record behind these values is ChEMBL document CHEMBL1145425, “Antitumor agents 259. Design, syntheses, and structure-activity relationship study of desmosdumotin C analogs” (2007).
